The values that follow come from ChEMBL document CHEMBL1671657, “MurF inhibitors with antibacterial activity: effect on muropeptide levels” (Antimicrob Agents Chemother, 2009).

For experiment [1], the system named is Escherichia coli. The experiment in a line: Antimicrobial activity against Escherichia coli OC2605 by broth microdilution method. The class given is functional. The gist of the method:
(§1)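 CLSI broth microdilution MIC; strains from the sponsor's in-house collection.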

Experiment [2] has as its system Staphylococcus aureus. Briefly: Antimicrobial activity against methicillin-resistant Staphylococcus aureus OC2878 by broth microdilution method. Type of experiment: functional. The gist of the method:
as §1

Experiment [3] has as its system Staphylococcus aureus. Briefly: Antimicrobial activity against Staphylococcus aureus ATCC 29213 assessed as growth inhibition. The class given is functional, organism-based.
For the next experiment, the system named is Enterococcus faecalis. Briefly: Antimicrobial activity against Enterococcus faecalis ATCC 29212 by broth microdilution method. The class given is functional. An outline of the steps:
(§2)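 MICs by CLSI broth microdilution. Where polymyxin B nonapeptide was included, it was present at 2 μg/ml alongside the test compound.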

For experiment [4], the system named is Staphylococcus aureus. The experiment in a line: Bacteriostatic activity against Staphylococcus aureus ATCC 29213 at 2 times MIC. The class given is functional, organism-based.
For experiment [5], the system named is Staphylococcus aureus. Briefly: Inhibition of Staphylococcus aureus ATCC 29213 MurF assessed as UDP-MurNAc-pentapeptide product level at 4 times MIC by HPLC (reference value: 1 mAU). The gist of the method: (§3)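 After 30 min, muropeptides were extracted and quantified by HPLC peak area, normalized to the control. The HPLC detection limit was 12 mAU. Results are representative of two independent experiments.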

The subject of the next experiment is Enterococcus faecium. Briefly: Antimicrobial activity against Enterococcus faecium OC3312 by broth microdilution method. The class given is functional. The gist of the method:
as §2

In experiment [6] the test system is Escherichia coli. The experiment in a line: Antimicrobial activity against LPS-deffective Escherichia coli OC2530 by broth microdilution method. The class given is functional. The gist of the method:
as §2

The subject of experiment [7] is Staphylococcus aureus. Briefly: Antimicrobial activity against Staphylococcus aureus ATCC 29213 assessed as cell lysis. Type of experiment: functional, organism-based.
Experiment [8] has as its system Staphylococcus aureus. The experiment in a line: Inhibition of Staphylococcus aureus ATCC 29213 MurF assessed as UDP-MurNAc-tripeptide substrate level at 4 times MIC by HPLC (reference value: 1 mAU). An outline of the steps:
as §3

Experiment [9] has as its system Staphylococcus aureus. The experiment in a line: Inhibition of Staphylococcus aureus ATCC 29213 MurF assessed as UDP-MurNAc-tripeptide substrate level at MIC by HPLC (reference value: 1 mAU). The gist of the method: as §3
Experiment [10] relates to Escherichia coli. The experiment in a line: Antimicrobial activity against Escherichia coli ATCC 25922 by broth microdilution method. The class given is functional. An outline of the steps: as §2
Experiment [11] concerns Staphylococcus aureus. The experiment in a line: Inhibition of Staphylococcus aureus ATCC 29213 MurF assessed as UDP-MurNAc-tripeptide substrate level at 2 times MIC by HPLC (reference value: 1 mAU). The gist of the method: as §3
Experiment [12] has as its system Staphylococcus aureus. The experiment in a line: Antimicrobial activity against Staphylococcus aureus ATCC 29213 by broth microdilution method. The class given is functional. An outline of the steps:
as §2

The test system of experiment [13] is Staphylococcus aureus. Briefly: Inhibition of Staphylococcus aureus ATCC 29213 MurF assessed as UDP-MurNAc-pentapeptide product level at 2 times MIC by HPLC (reference value: 1 mAU). An outline of the steps:
as §3

Experiment [14] deals with Staphylococcus aureus. Briefly: Inhibition of Staphylococcus aureus ATCC 29213 MurF assessed as UDP-MurNAc-pentapeptide product level at MIC by HPLC ([…]).
The subject of experiment [15] is Staphylococcus aureus. Briefly: Antimicrobial activity against Staphylococcus aureus OC4172 by broth microdilution method. Type of experiment: functional. An outline of the steps: as §2
Experiment [16] has as its system Escherichia coli. Briefly: Antimicrobial activity against Escherichia coli OC9040 by broth microdilution method. Type of experiment: functional. An outline of the steps: as §2
A short description of experiment [17]: Inhibition of Escherichia coli MurF.
In experiment [18] the test system is Staphylococcus aureus. The experiment in a line: Antimicrobial activity against methicillin-resistant Staphylococcus aureus OC3726 by broth microdilution method. Type of experiment: functional. The gist of the method: as §1
Experiment [19] deals with Escherichia coli. The experiment in a line: Inhibition of LPS-deficient Escherichia coli OC2530 MurF assessed as UDP-MurNAc-pentapeptide product level at 2 times MIC by HPLC (reference value: 1 mAU).
Experiment [20] has as its system Escherichia coli. Briefly: Bactericidal activity against LPS-deffective Escherichia coli OC2530 at 2 times MIC by CFU quantitation.
In experiment [21] the test system is Escherichia coli. The experiment in a line: Inhibition of LPS-deficient Escherichia coli OC2530 MurF harboring pASK plasmid assessed as UDP-MurNAc-pentapeptide product level at 2 times MIC by HPLC (Rvb =880 +/- 17 mAU). The gist of the method:
(§4)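 Compound added at 2× MIC from 500× stock (DMSO control). After 30 min, muropeptides extracted and quantified by HPLC peak area (mAU); representative of two independent experiments.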

The subject of experiment [22] is Escherichia coli. Briefly: Inhibition of LPS-deficient Escherichia coli OC2530 MurF harboring pASK plasmid assessed as UDP-MurNAc-tripeptide substrate level at 2 times MIC by HPLC (reference value: 63 +/- 4 mAU). The gist of the method:
as §4

Experiment [23] concerns Escherichia coli. The experiment in a line: Antimicrobial activity against LPS-deffective Escherichia coli OC2530 harboring pMurF plasmid by broth microdilution method in presence of chloramphenicol. Type of experiment: functional. The gist of the method: (§5)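 CLSI broth microdilution MIC for OC2530 carrying plasmid (empty pASK or pMurF). Medium contained chloramphenicol 3 μg/ml to keep the plasmid and AHT 100 ng/ml to induce MurF expression.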

Experiment [24] deals with Escherichia coli. Briefly: Inhibition of LPS-deficient Escherichia coli OC2530 MurF assessed as UDP-MurNAc-tripeptide substrate level at 2 times MIC by HPLC (reference value: 1 mAU).
The test system of experiment [25] is Escherichia coli. Briefly: Inhibition of LPS-deficient Escherichia coli OC2530 MurF harboring pMurF plasmid assessed as UDP-MurNAc-pentapeptide product level at 2 times MIC by HPLC (reference value: 2674 +/- 696 mAU). The gist of the method: as §4
In experiment [26] the test system is Escherichia coli. Briefly: Antimicrobial activity against LPS-deffective Escherichia coli OC2530 assessed as cell aggregation at 0.5 times MIC by light microscopy relative to untreated control. Type of experiment: functional, organism-based. An outline of the steps:
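Cells were fixed on a glass slide under a coverslip and viewed by light microscopy at ×100/×1.25 oil immersion. Representative images were taken.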

Experiment [27] concerns Escherichia coli. The experiment in a line: Inhibition of LPS-deficient Escherichia coli OC2530 MurF harboring pMurF plasmid assessed as UDP-MurNAc-tripeptide substrate level at 2 times MIC by HPLC (reference value: 220 +/- 65 mAU). An outline of the steps:
as §4

For experiment [28], the system named is Escherichia coli. Briefly: Antimicrobial activity against LPS-deffective Escherichia coli OC2530 harboring pASK plasmid by broth microdilution method in presence of chloramphenicol. Type of experiment: functional. An outline of the steps:
as §5

≈ marks a conversion by molar mass, not a printed value. Calls of active or inactive are those of the source. The rule behind the calls is not given here. Bridge positions count the residues as written; N and C are the ends. Square brackets hold non-standard residues; d marks the D form. Peptide text beside a SMILES is read from it. Dab = NCC[C@H](N)C(=O)O

Take `COc1ccc2nc(OC)c([C@@H](c3ccccc3)[C@](O)(CCc3ccccc3)CCN(C)C)cc2c1`: the MIC was more than 32 mg/L against Escherichia coli [1]; 8 mg/L (≈ 16.5 µM) in the experiment on Staphylococcus aureus [2]; 8 mg/L (≈ 16.5 µM) in the experiment with Enterococcus faecalis; 8 mg/L (≈ 16.5 µM) with Enterococcus faecium; 8 mg/L (≈ 16.5 µM) in the experiment on Escherichia coli [6]; more than 32 mg/L in the experiment with Escherichia coli [10]. In addition, the MIC in the experiment on Staphylococcus aureus [12] is 8 mg/L (≈ 16.5 µM); in the experiment with Staphylococcus aureus [15] it was 8 mg/L (≈ 16.5 µM); with Escherichia coli [16], more than 32 mg/L; in the experiment with Staphylococcus aureus [18] it was 8 mg/L (≈ 16.5 µM). Further, the inhibition result with Staphylococcus aureus [3] was “Dose-dependent effect”. In the experiment with Staphylococcus aureus [4], the outcome was Active. In addition, the Activity (fold of control) in the experiment with Staphylococcus aureus [5] is 0.21; in the experiment on Staphylococcus aureus [8], more than 67; in the experiment with Staphylococcus aureus [9] it was more than 10; in the experiment with Staphylococcus aureus [11], more than 38; in the experiment with Staphylococcus aureus [13] it was 0.34; with Staphylococcus aureus [14] it was 0.6. In the experiment with Staphylococcus aureus [7], the result was inactive. Besides, it took 29 µM to reach half-maximal inhibition in [17] (IC50).

Take `CC(C)C[C@@H]1NC(=O)[C@@H](Cc2ccccc2)NC(=O)[C@H](CCN)NC(=O)[C@@H](NC(=O)[C@H](CCN)NC(=O)[C@@H](N)[C@@H](C)O)CCNC(=O)[C@H]([C@@H](C)O)NC(=O)[C@H](CCN)NC(=O)[C@H](CCN)NC1=O` [POLYMYXIN B NONAPEPTIDE] (H-T[Dab][Dab][Dab][dF]L[Dab][Dab]T; lactam 3-C): the MIC in the experiment with Escherichia coli [1] is 32 mg/L (≈ 33.2 µM); against Staphylococcus aureus [2], more than 64 mg/L; against Enterococcus faecalis, more than 64 mg/L; against Enterococcus faecium it was more than 64 mg/L; against Escherichia coli [6] it was 16 mg/L (≈ 16.6 µM); against Escherichia coli [10], 64 mg/L (≈ 66.4 µM). In addition, the MIC was more than 64 mg/L in the experiment on Staphylococcus aureus [12], more than 64 mg/L with Staphylococcus aureus [15], 64 mg/L (≈ 66.4 µM) with Escherichia coli [16] and more than 64 mg/L in the experiment on Staphylococcus aureus [18].

Take `N[C@@H]1CONC1=O` [CYCLOSERINE]: the Activity (fold of control) in the experiment on Escherichia coli [19] was 0.12; in the experiment on Staphylococcus aureus [11], more than 100; in the experiment on Escherichia coli [24] it was 30; with Staphylococcus aureus [13], 0.33. Also, the outcome in the experiment with Escherichia coli [20], with Staphylococcus aureus [4] and with Escherichia coli [26] was Active. Also, the MIC in the experiment on Escherichia coli [1] is 16 mg/L (≈ 157 µM); against Staphylococcus aureus [2], 64 mg/L (≈ 627 µM); in the experiment on Enterococcus faecalis, 128 mg/L (≈ 1250 µM); with Enterococcus faecium, 64 mg/L (≈ 627 µM); in the experiment with Escherichia coli [6] it was 64 mg/L (≈ 627 µM); in the experiment on Escherichia coli [23], 64 mg/L. The MIC is 32 mg/L (≈ 313 µM) in the experiment with Escherichia coli [10]; 32 mg/L (≈ 313 µM) in the experiment with Staphylococcus aureus [12]; 32 mg/L (≈ 313 µM) in the experiment on Staphylococcus aureus [15]; 32 mg/L (≈ 313 µM) with Escherichia coli [16]; 64 mg/L in the experiment on Escherichia coli [28]; 32 mg/L (≈ 313 µM) in the experiment with Staphylococcus aureus [18]. Further, the Activity in the experiment with Escherichia coli [21] turned out to be 146 mAU; in the experiment on Escherichia coli [22], 2260 mAU; in the experiment on Escherichia coli [25], 181 mAU; in the experiment with Escherichia coli [27], 5090 mAU.
